The structures appear in SMILES notation. A value given as a limit tells only on which side of the number the result lay.

Experimental findings from ChEMBL document CHEMBL2401736, “HCV NS5A replication complex inhibitors. Part 5: discovery of potent and pan-genotypic glycinamide cap derivatives” (Bioorg Med Chem Lett, 2013) are described below.

Data set [1] has as its system Hepatitis C virus. The experiment in a line: Antiviral activity against Hepatitis C virus genotype 3a. Type of data set: functional, organism-based, Hepacivirus hominis.
The subject of data set [2] is Hepatitis C virus. The experiment in a line: Antiviral activity against Hepatitis C virus genotype 2a NIH. The data set is classed as functional, organism-based, Hepacivirus hominis. The conditions noted are these: subtype 2a NIH.
Data set [3] has as its system Hepatitis C virus. The experiment in a line: Antiviral activity against Hepatitis C virus genotype 1a by ELISA. The data set is classed as functional, organism-based, Hepacivirus hominis, subtype 1a. In short, it runs like this:
(§1)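 EC50 values are means of at least two experiments, with at most threefold variation between them.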
On the technique in general: An ELISA detects its analyte on a solid surface through an enzyme-linked reagent.

In data set [4] the test system is Hepatitis C virus. The experiment in a line: Antiviral activity against Hepatitis C virus genotype 3a YH. The data set is classed as functional, organism-based, Hepacivirus hominis. The conditions noted are these: subtype 3a YH.
The subject of data set [5] is Hepatitis C virus. The experiment in a line: Antiviral activity against Hepatitis C virus genotype 5a. Type of data set: functional, organism-based, Hepacivirus hominis.
The subject of data set [6] is Hepatitis C virus. Put plainly: Antiviral activity against Hepatitis C virus genotype 1b harboring NS5A L31V/Y93H double mutant by FRET assay. Type of data set: functional, organism-based, Hepacivirus hominis.
The subject of data set [7] is Hepatitis C virus. The experiment in a line: Antiviral activity against Hepatitis C virus genotype 4a. The data set is classed as functional, organism-based, Hepacivirus hominis.
The nature of data set [8]: Dissociation constant, pKa of the compound in MeOH/H2O at pH 2 to 11. The data set is classed as physicochemical. In short, it runs like this:
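pKa found by potentiometric titration over pH 2–11 in varying MeOH/H2O mixtures.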

Data set [9] has as its system Hepatitis C virus. Put plainly: Antiviral activity against Hepatitis C virus genotype 1b by FRET assay. Type of data set: functional, organism-based, Hepacivirus hominis. In short, it runs like this: as §1
Data set [10] concerns Bovine viral diarrhea virus 1. The experiment in a line: Antiviral activity against Bovine viral diarrhea virus by luciferase assay. The data set is classed as functional, organism-based. A digest of the protocol:
as §1

Data set [11] deals with Hepatitis C virus. Put plainly: Ratio of EC50 for Hepatitis C virus genotype 1b harboring NS5A L31V/Y93H double mutant to EC50 for Hepatitis C virus genotype 1b. The data set is classed as functional, Hepacivirus hominis.
Data set [12] can be described thus: Metabolic stability in rat liver microsomes assessed as compound remaining after 10 mins. Type of data set: ADME, Microsome. Particulars: read-out: Stability. A digest of the protocol:
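Compound incubated with rat liver microsomes for 10 min; read-out is the percentage of parent remaining.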
(Liver microsomes are vesicles of endoplasmic reticulum, rich in cytochrome P450 enzymes.)

Data set [13] is described as follows: Clearance in rat at 2 mg/kg, iv after 4 hrs. The data set is classed as ADME, organism-based. Also on record: dose 2 mg/kg, route intravenous. The conditions noted are these: in vivo. In short, it runs like this: (§2)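 Rat 4 h PK screen: 2 mg/kg IV and 5 mg/kg PO, each dose as its line states. Plasma sampled 5 times (0.17, 0.5, 1, 2 and 4 h); n = 2 rats.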

A short description of data set [14]: (§3) AUC (0 to 4 hrs) in rat at 5 mg/kg, po. The data set is classed as ADME, organism-based, Plasma. On the set-up: time < 4 hr, dose 5 mg/kg, route oral. Particulars: plasma. A digest of the protocol:
as §2

Data set [15] is described as follows: Permeability of the compound across human Caco2 cells. The data set is classed as ADME, cell-based. Particulars: Caco-2, read-out: permeability.
Data set [16] is described as follows: AUC (0 to 4 hrs) in rat at 2 mg/kg, iv. The data set is classed as ADME, organism-based. On the set-up: time < 4 hr, dose 2 mg/kg, route intravenous. The conditions noted are these: plasma. In short, it runs like this: as §2
The next data set relates to Rattus norvegicus. The data set is described as §3. The data set is classed as ADME, organism-based, Plasma. Also on record: time < 4 hr, dose 5 mg/kg, route oral. The conditions noted are these: in vivo, 4 h, BLD = below limit of detection. In short, it runs like this:
as §2

Where [17] appears, read: Bovine viral diarrhea virus isolates and strains.

By EC50 is commonly meant the midpoint of the concentration-response curve. Low values mean higher potency in that assay, high ones lower potency in that assay. In general, pKa refers to the negative logarithm of the acid dissociation constant. A lower pKa goes with a group that gives up its proton readily. For the compound `O=C(Nc1ccc(C#Cc2ccc(NC(=O)[C@@H]3CCCN3C(=O)C(c3ccccc3)N3CCC(O)CC3)cc2)cc1)[C@@H]1CCCN1C(=O)C(c1ccccc1)N1CCC(O)CC1` (stereo in doubt; 5g.1), the EC50 worked out at 0.037 nM in the data set with Hepatitis C virus [1]; 0.083 nM with Hepatitis C virus [2]; 0.82 nM in the data set on Hepatitis C virus [3]; 5.4 nM in the data set with Hepatitis C virus [4]; 0.017 nM with Hepatitis C virus [5]; 12 nM in the data set with Hepatitis C virus [6]. Also, the concentration giving a half-maximal response (EC50) in the data set with Hepatitis C virus [7] was 0.042 nM; in the data set on Hepatitis C virus [9], < 0.13 nM; in data set [10], 6980 nM. In addition, the pKa in data set [8] worked out at 6.8. In the data set on Hepatitis C virus [11], the “Ratio EC50” value is given as >90.
Consider `O=C(Nc1ccc(/C=C/c2ccc(NC(=O)[C@@H]3CCCN3C(=O)Cc3ccccc3)cc2)cc1)[C@@H]1CCCN1C(=O)Cc1ccccc1`, for which the EC50 was 0.3 nM in the data set on Hepatitis C virus [1]; 260 nM in the data set on Hepatitis C virus [2]; > 10000 nM in the data set with Hepatitis C virus [3] (Hepatitis C virus, subtype 1a); > 3000 nM in the data set on Hepatitis C virus [4]; < 0.23 nM in the data set on Hepatitis C virus [5]; 0.16 nM in the data set with Hepatitis C virus [7]. Further, the EC50 in the data set on Hepatitis C virus [9] (Hepatitis C virus, genotype 1b) is 0.086 nM; in data set [10] (setting [17]), > 10000 nM.
Take `COC(=O)N[C@@H](C(=O)N1CCC[C@H]1C(=O)Nc1ccc(C#Cc2ccc(NC(=O)[C@@H]3CCCN3C(=O)[C@H](NC(=O)OC)c3ccccc3)cc2)cc1)c1ccccc1`: the concentration giving a half-maximal response (EC50) was 26 nM in the data set with Hepatitis C virus [3] (Hepatitis C virus, subtype 1a); 382 nM in the data set on Hepatitis C virus [6]; 0.013 nM in the data set with Hepatitis C virus [9] (Hepatitis C virus, genotype 1b); > 10000 nM in data set [10] (setting [17]).
Regarding `COc1cccc2c(C(=O)N3CCC[C@H]3C(=O)Nc3ccc(/C=C/c4ccc(NC(=O)[C@@H]5CCCN5C(=O)c5nc(Cl)cc6c(OC)cccc56)cc4)cc3)nc(Cl)cc12`, the EC50 in the data set with Hepatitis C virus [1] was 3.2 nM; in the data set on Hepatitis C virus [2] it was 14 nM; with Hepatitis C virus [3] (Hepatitis C virus, subtype 1a), 19 nM; in the data set with Hepatitis C virus [4], 74.9 nM; with Hepatitis C virus [5], 3 nM; with Hepatitis C virus [7] it was > 10000 nM. For the same compound, the EC50 is 7.1 nM in the data set on Hepatitis C virus [9] (Hepatitis C virus, genotype 1b) and > 10000 nM in data set [10] (setting [17]).
The clearance is a measure of how efficiently the substance is removed, as volume per time. High values mean efficient removal, low ones inefficient removal. For orientation: AUC(0-t) means exposure summed from dosing to a finite time, without extrapolation to infinity. High values mean high exposure, low ones low exposure. For `CC(=O)N[C@H](C(=O)N1CCC[C@H]1C(=O)Nc1ccc(C#Cc2ccc(NC(=O)[C@@H]3CCCN3C(=O)[C@@H](NC(C)=O)c3ccccc3)cc2)cc1)c1ccccc1`, the remaining at 10 min in data set [12] stood at 100%. Moreover, the EC50 in the data set with Hepatitis C virus [3] (Hepatitis C virus, subtype 1a) was 24 nM; with Hepatitis C virus [9] (Hepatitis C virus, genotype 1b) it was 0.005 nM; in [10] (setting [17]), > 10000 nM. The same compound showed a clearance in data set [13] of 0.798 L/h/kg. For the same compound, the exposure AUC(0-t) at 4 h in data set [14] is 93 nM·h; in data set [16], 2110 nM·h. Also, the Papp in data set [15] is < 15 nm/s.
Regarding `CN1CCN(C(C(=O)N2CCC[C@H]2C(=O)Nc2ccc(C#Cc3ccc(NC(=O)[C@@H]4CCCN4C(=O)C(c4ccccc4)N4CCN(C)CC4)cc3)cc2)c2ccccc2)CC1` (stereo in doubt; 5i.1), in [12], the remaining at 10 min was determined as 100%. The EC50 is < 4.6 nM with Hepatitis C virus [3], 0.152 nM with Hepatitis C virus [9] and > 3330 nM in data set [10]. In the data set on Rattus norvegicus, the AUC entry is “BLD”. The Papp in data set [15] is < 15 nm/s.
